The target of assay [1] is T1, Free fatty acid receptor 1 (Homo sapiens, UniProt O14842). Nature of the assay: Agonist activity at human GPR40 expressed in CHOK1 cells assessed as fold increase in calcium flux at 10 uM by fluorescence assay relative to control. Particulars: CHO-K1. Type of assay: functional, cell-based. The gist of the method:
(§1)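 CHO K1 cells stably transfected with hGPR40 (vector pCDN), seeded 10,000 cells/well on poly-D-lysine plates, 48 h culture; loaded 1 h with 2.5 µM Fluo-4AM in 10 mM Hepes, 2.5 mM probenecid, HBSS pH 7.5, washed thrice, 37 °C; Ca²⁺ flux read on FlexStation as fold over control; mock-transfected CHO K1 cells run in parallel for specificity.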
On the technique in general: Calcium assays in cells follow changes in intracellular calcium, usually with a dye or a luminescent sensor.

The target of assay [2] is T1, Free fatty acid receptor 1. Nature of the assay: Agonist activity at human GPR40 expressed in CHOK1 cells assessed as effect on calcium flux at 10 uM by fluorescence assay. Type of assay: functional, cell-based. Particulars: CHO-K1. The gist of the method: as §1
Assay [3] addresses T1, Free fatty acid receptor 1. Briefly: Activity at human GPR40 expressed in CHOK1 cells assessed as inhibition of linoleic acid-induced calcium flux by fluorescence assay. It is filed as functional, cell-based. Particulars: CHO-K1.
Assay [4] concerns the target Free fatty acid receptor 1 (Mus musculus, UniProt Q76JU9). Briefly: Agonist activity at mouse GPR40 expressed in HEK293 cells. Type of assay: functional, cell-based.
The target in assay [5] is T1, Free fatty acid receptor 1. Briefly: Agonist activity at GPR40. It is filed as functional.
Assay [6] has as its target T1, Free fatty acid receptor 1. Nature of the assay: Agonist activity at human GPR40 expressed in CHOK1 cells by fluorescence assay. Type of assay: functional, cell-based, CHO-K1. The gist of the method: as §1
Assay [7] concerns the target T1, Free fatty acid receptor 1. Briefly: Agonist activity at human GPR40 expressed in CHOK1 cells assessed as maximal response at 10 uM by fluorescence assay relative to linoleic acid. Particulars: CHO-K1. It is filed as functional, cell-based. The gist of the method: as §1
The target in assay [8] is T1, Free fatty acid receptor 1. Briefly: Agonist activity at GPR40 at 100 uM. Type of assay: functional.
Assay [9] concerns HIT-T15. Nature of the assay: Induction of insulin secretion in Syrian golden hamster HIT-T15 cells at 10 uM. Type of assay: functional, cell-based. Particulars: Mesocricetus auratus. The gist of the method:
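HIT-T15 hamster pancreatic cells treated with 10 µM compound; insulin secretion measured, with linoleic acid as reference.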

Assay [10] concerns the target T1, Free fatty acid receptor 1. Nature of the assay: Activation at GPR40 expressed in HEK293 cells at 100 uM by calcium mobilization-based FLIPR assay. It is filed as functional, cell-based.
For assay [11], the target named is T1, Free fatty acid receptor 1. Briefly: Agonist activity at GPR40 expressed in CHO cells by FLIPR assay. It is filed as functional, cell-based. The gist of the method:
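CHO-K1 cells stably transfected with hGPR40 (pCDN vector), seeded and grown 48 h, loaded 1 h with Fluo-4AM in 10 mM Hepes/Ca²⁺/2.5 mM probenecid HBSS pH 7.5, washed thrice, held at 37 °C. FlexStation calcium flux read as fold over control. EC50 from dose–response curves; efficacy as % of maximal linoleic acid response. Mock-transfected CHO-K1 run in parallel.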

In general, EC50 refers to the concentration needed to bring the measured effect to its halfway point. High values mean a need for much substance, low ones an effect from little substance.

The source made the active and inactive calls. The rule behind the calls is not given here. Some results are limits rather than exact numbers.

T1 sequence (O14842 whole entry): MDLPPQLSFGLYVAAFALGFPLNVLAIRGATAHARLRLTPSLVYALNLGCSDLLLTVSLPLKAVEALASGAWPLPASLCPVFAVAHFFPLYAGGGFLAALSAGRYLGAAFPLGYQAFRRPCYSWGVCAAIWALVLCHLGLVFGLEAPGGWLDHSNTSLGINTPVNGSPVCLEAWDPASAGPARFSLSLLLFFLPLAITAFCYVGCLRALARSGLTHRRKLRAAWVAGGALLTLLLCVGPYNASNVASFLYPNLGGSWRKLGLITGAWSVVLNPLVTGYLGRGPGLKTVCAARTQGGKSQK
Sequence of Free fatty acid receptor 1 (Mus musculus, UniProt Q76JU9) (Q76JU9 whole entry): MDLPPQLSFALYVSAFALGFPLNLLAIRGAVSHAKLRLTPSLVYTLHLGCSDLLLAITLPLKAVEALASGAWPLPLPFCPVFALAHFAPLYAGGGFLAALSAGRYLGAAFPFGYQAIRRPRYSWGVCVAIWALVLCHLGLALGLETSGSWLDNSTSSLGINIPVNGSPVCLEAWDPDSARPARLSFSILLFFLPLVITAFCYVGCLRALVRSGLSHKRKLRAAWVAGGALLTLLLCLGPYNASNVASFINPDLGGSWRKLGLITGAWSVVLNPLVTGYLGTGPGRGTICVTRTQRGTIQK

With `CCCCCCCC(=O)c1c(O)cc(O)c(C(=O)CCCCCCC)c1O`, in assay [1], the fold change (FC) worked out at 1.21. For the same compound, the outcome in assay [2] and in assay [3] was inactive.
`CCCCCCCCC1SC(=O)NC1=O` (stereo unspecified) gave an EC50 in assay [4] of 7940 nM.
`CC(C)CC(=O)c1c(O)cc(O)cc1O`: the fold change (FC) in [1] came out at 1.12. Also, the result in assay [2] and in assay [3] was inactive.
For the compound `CCCCC/C=C\C/C=C\CCCCCCCC(=O)O` [LINOLEIC ACID], the fold change (FC) in assay [1] is 2.55. Besides, the EC50 in [5] and in assay [6] was 540 nM each time. In addition, in [2], the result was Active.
Regarding `CCCCOc1cc(OCCCC)c(C(=O)CC(C)C)c(O)c1C(=O)CC(C)C`, in assay [1], the fold change (FC) came out at 1.35. The outcome in assay [2] and in assay [3] was inactive.
`O=C(O)CCc1ccc(OCc2ccc(CC(CCc3ccccn3)c3nc(-c4ccccc4)cs3)cc2)cc1` (stereo unspecified) came in with an EC50 in assay [5] of 19 nM.
For `CCCCCCCCCCCCCCCCCC(=O)c1c(O)cc(O)c(C(=O)CCCCCCCCCCCCCCCCC)c1O`, the fold change (FC) in [1] came to 1.19. Further, the outcome in [2] and in assay [3] was inactive.
Regarding `CCCCc1c(O)c(C(=O)CC(C)C)c(O)c(C(=O)CC(C)C)c1O`, in assay [1], the fold change (FC) is 2.12. The outcome in assay [2] was Active. The 50% effective concentration (EC50) in assay [6] came to 970 nM. Besides, the Activity in assay [7] was 84.5%.
Turning to `CC(C)CC(=O)c1c(O)cc(OCCO)c(C(=O)CC(C)C)c1O`, the fold change (FC) in [1] was found to be 1.02. The result in assay [2] and in [3] was inactive.
Take `CCCCOc1cc(O)c(C(=O)CC(C)C)c(O)c1C(=O)CC(C)C`: the fold change (FC) in assay [1] was 1.02. For the same compound, the outcome in assay [2] and in assay [3] was inactive.
For `Cc1cc(OCC2(C)COC2)cc(C)c1-c1cccc(COc2ccc(C3CC3C(=O)O)cc2)c1` (stereo unspecified), the Activity in assay [8] was determined as 119%.
Take `Cc1cccc(C)c1-c1cccc(COc2ccc(Cn3oc(=O)[nH]c3=O)cc2)c1`: the EC50 in assay [5] is 260 nM. In other words, the sub-micromolar range.
Regarding `CC(C)C(=O)c1c(O)cc(O)c(C(=O)C(C)C)c1O`, the fold change (FC) in assay [1] was 2.31. Further, the result in [2] and in assay [9] was Active. This compound registered an EC50 in assay [6] of 8000 nM. Besides, the Activity in assay [7] was 88.7%.
Turning to `O=C(O)CCCCCCCNc1ncc(-c2ccccc2)c(-c2ccccc2)n1`, the Activity in assay [10] came out at 104%.
As to `O=C(O)CCCC(=O)c1c(O)cc(O)cc1O`, in assay [1], the fold change (FC) was determined as 1. For the same compound, the outcome in [2] and in [3] was inactive.
As for `O=C(CCl)c1c(O)cc(O)c(C(=O)CCl)c1O`, the fold change (FC) in assay [1] amounted to 1.21. The result in assay [2] and in [3] was inactive.
Take `CCCCOc1ccc(C)cc1-c1ccc(COc2ccc3c(c2)CCC[C@H]3CC(=O)O)cc1`: the EC50 in assay [11] was below 100 nM.
With `CC(C)CC(=O)c1c(O)cc(O)c(C(=O)CC(C)C)c1O`, the fold change (FC) in assay [1] is 1.89. The outcome in assay [2] and in [9] was Active. The same compound returned an EC50 in assay [6] of 6000 nM. In addition, in [7], the Activity worked out at 102%.
For `O=C(O)[C@H]1[C@@H]2Oc3cc(Oc4ccc(C(F)(F)F)cc4Cl)ccc3[C@@H]21`, in [11], a half-maximal effect (EC50) was put at 0.1 nM.
On to `CC(C)CC(=O)c1c(O)c(Cc2c(O)c(C(=O)CC(C)C)c(O)c(C(=O)CC(C)C)c2O)c(O)c(C(=O)CC(C)C)c1O`, for which, in assay [1], the fold change (FC) turned out to be 1.11. The result in assay [2] and in assay [3] was inactive.
With `CCCCOc1cc(O)c(C(=O)CC(C)C)c(OCCCC)c1C(=O)CC(C)C`, the fold change (FC) in [1] is 1.46. For the same compound, the outcome in assay [2] and in [3] was inactive.
Regarding `CC(C)CC(=O)c1c(O)cc(O)c(C(=O)CCCC(=O)O)c1O`, the fold change (FC) in [1] turned out to be 1. Further, the result in [2] and in [3] was inactive.
In the case of `CC#CC(CC(=O)O)c1ccc(OC2CCc3cc(-c4cccs4)ccc32)cc1` (stereo unspecified), the EC50 in [5] came out at 10 nM.
On to `O=C(O)CCc1ccc2oc(Nc3cccc(Cl)c3Cl)nc2c1`, for which the Activity in [10] is 111%.
`CCCCCCCCCCCC(=O)c1c(O)cc(O)c(C(=O)CCCCCCCCCCC)c1O` [DIDODECANOYLPHLOROGLUCINOL]: the fold change (FC) in assay [1] worked out at 2.33. For the same compound, the outcome in assay [2] and in assay [9] was Active. The midpoint of the response in [6], the EC50, lay at 70 nM. The Activity in [7] was determined as 100%.
For `O=C(/C=C/C(=O)c1c(O)cc(O)cc1O)c1c(O)cc(O)cc1O`, the fold change (FC) in [1] stood at 1.01. The outcome in [2] and in assay [3] was inactive.
For `CCCCCCCCCCCCCCCC(=O)c1c(O)cc(O)c(C(=O)CCCCCCCCCCCCCCC)c1O`, the fold change (FC) in [1] worked out at 1.02. Moreover, the outcome in assay [2] and in [3] was inactive.
